Experiments:
Hepatic impairment study = assay type: in vivo, human
Summary of the method: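 Open-label single oral dose after ≥10 h overnight fast, held to 2 h postdose: Child-Pugh B (n=8) 2 mg; matched normal hepatic function (n=8) 5 mg. Parent and M11 plasma sampled predose to 240 h by validated LC-MS/MS (1.00-750 ng/mL). Data dose-normalized to 5 mg. Ln-transformed parameters by one-way ANOVA, cohort fixed; GMR and 90% CI back-transformed; unbound parameters analysed likewise.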

Renal impairment study = assay type: in vivo, human
Summary of the method: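 Renal function by Cockcroft-Gault. Parent and M11 plasma predose to 240 h by LC-MS/MS (1.00-750 ng/mL); unbound fraction by equilibrium dialysis at 4 h. Ln-parameters by one-way ANOVA; GMR with 90% CI.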

[1] = Plasma protein binding in human plasma at 1-10 µM; assay type: in vitro ADME
AAG = experiment: Separate in vitro equilibrium dialysis study, binding to AAG; assay type: in vitro ADME; conditions: AAG (alpha-1-acid glycoprotein)
HSA = HSA (Homo sapiens, UniProt P02768); experiment: Separate in vitro equilibrium dialysis study, binding to HSA; assay type: in vitro ADME; conditions: HSA (human serum albumin)
[2] = Safety and tolerability, hepatic impairment study; assay type: in vivo, human
[3] = Safety and tolerability, renal impairment study; assay type: in vivo, human
[4] = cited from earlier work
[5] = single oral 5 mg radiolabeled fruquintinib, healthy volunteers; cited from earlier work
[6] = cited from earlier work; remark: listed apart in the source
plasma protein = conditions: cited from earlier work
[7] = cited from earlier work; remark: listed apart in the source
[8] = moderate hepatic impairment vs normal hepatic function
[9] = moderate renal impairment vs normal renal function
[10] = severe renal impairment compared with normal renal function
[11] = severe renal impairment vs normal renal function

Sequence of HSA (P02768 25-609): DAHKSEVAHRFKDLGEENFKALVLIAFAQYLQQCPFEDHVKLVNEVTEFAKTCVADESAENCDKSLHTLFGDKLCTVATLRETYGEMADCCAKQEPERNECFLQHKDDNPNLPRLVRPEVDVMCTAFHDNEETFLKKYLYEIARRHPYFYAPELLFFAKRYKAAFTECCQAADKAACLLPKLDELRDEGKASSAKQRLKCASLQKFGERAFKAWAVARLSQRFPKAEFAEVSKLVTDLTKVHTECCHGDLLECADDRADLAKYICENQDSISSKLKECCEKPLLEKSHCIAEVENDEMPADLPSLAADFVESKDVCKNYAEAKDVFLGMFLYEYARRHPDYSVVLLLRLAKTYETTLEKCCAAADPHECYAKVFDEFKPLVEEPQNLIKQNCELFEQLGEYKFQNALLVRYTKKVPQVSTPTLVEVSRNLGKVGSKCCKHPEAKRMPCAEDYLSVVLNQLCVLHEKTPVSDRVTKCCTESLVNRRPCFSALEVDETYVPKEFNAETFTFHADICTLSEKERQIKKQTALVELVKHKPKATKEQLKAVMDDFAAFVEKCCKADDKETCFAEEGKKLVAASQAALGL

With `CNC(=O)c1c(C)oc2cc(Oc3ncnc4cc(OC)c(OC)cc34)ccc12` [fruquintinib] the “CL/F, mean (SD)” value (Hepatic impairment study; moderate hepatic impairment (Child-Pugh B), N = 8, single oral 2 mg) was 17.4 mL/min, the “difference in dose-normalized Cmax” value (Hepatic impairment study; moderate hepatic impairment compared with normal hepatic function) was “less than 5%” and the AUCs lower (Hepatic impairment study; moderate hepatic impairment compared with normal hepatic function, dose normalized) was “approximately 10%”. For the same molecule, the “LS GMR DN AUC0-inf [90% CI]” value (Hepatic impairment study; [8]) was 0.91, the “LS GMR DN AUC0-t [90% CI]” value (Hepatic impairment study; [8]) was 0.89 and the “LS GMR DN Cmax [90% CI]” value (Hepatic impairment study; [8]) was 1.04. For the same molecule, the “CL/F, mean (SD)” value (Hepatic impairment study; normal hepatic function, N = 8, single oral 5 mg) was 15.3 mL/min, the “CL/F, mean (SD)” value (Renal impairment study; moderate renal impairment (CrCl 30-59 mL/min), N = 8, single oral 5 mg) was 14.2 mL/min and the “difference across Cmax, AUC0-t, and AUC0-inf” value (Renal impairment study; moderate renal impairment compared with normal renal function) was “less than 8%”. The “LS GMR DN AUC0-inf [90% CI]” value (Renal impairment study; [9]) was 1.07, the “LS GMR DN AUC0-t [90% CI]” value (Renal impairment study; [9]) was 1.06 and the “LS GMR DN Cmax [90% CI]” value (Renal impairment study; [9]) was 0.95. For the same molecule, the “CL/F, mean (SD)” value (Renal impairment study; normal renal function, N = 8, single oral 5 mg) was 15.0 mL/min, the “CL/F, mean (SD)” value (Renal impairment study; severe renal impairment (CrCl 15-29 mL/min), N = 8, single oral 2 mg) was 15.0 mL/min and the “difference in AUCs” value (Renal impairment study; [10]) was “less than 3%”. The “dose-normalized Cmax lower” value (Renal impairment study; [10]) was “approximately 11%”, the “LS GMR DN AUC0-inf [90% CI]” value (Renal impairment study; [11]) was 1.01 and the “LS GMR DN AUC0-t [90% CI]” value (Renal impairment study; [11]) was 0.97. For the same molecule, the “LS GMR DN Cmax [90% CI]” value (Renal impairment study; [11]) was 0.89, the fraction unbound at 1 µM [1] was 0.046 and the fraction unbound at 3 µM [1] was 0.047. The fraction unbound at 10 µM [1] was 0.047, the fraction unbound at 0.1 µM (AAG) was 0.356 and the fraction unbound at 1 µM (AAG) was 0.358. The fraction unbound at 10 µM (AAG) was 0.413, the fraction unbound at 0.1 µM (HSA) was 0.0565 and the fraction unbound at 1 µM (HSA) was 0.0635. For the same molecule, the fraction unbound at 10 µM (HSA) was 0.0627, the “participants with treatment emergent adverse events (TEAEs)” value ([2]; 4 of the 16 participants, all TEAEs in moderate hepatic impairment) was 25.0% and the tolerability ([2]; both studies, single dose 2 or 5 mg) was “generally well tolerated”. For the same molecule, the “participants with treatment-related TEAEs” value ([2]; hepatic impairment study, three of 16 participants) was 18.8%, the participants with dizziness ([2]; moderate hepatic impairment, one of 8, grade 1, nonserious, related) was 12.5% and the “participants with urinary tract infection” value ([2]; moderate hepatic impairment, one of 8, grade 2, nonserious, not related) was 12.5%. The “participants with TEAEs” value ([3]; 3 of the 24 participants) was 12.5%, the participants with headache ([3]; moderate renal impairment, one of eight, grade 1, nonserious, not related) was 12.5% and the participants with hypoglycemia ([3]; moderate renal impairment, one of eight, grade 3, nonserious, not related) was 12.5%. For the same molecule, the “participants with eye pruritis and periorbital edema” value ([3]; normal renal function, one of eight, grade 1, nonserious, not related) was 12.5%, the “elimination half-life (t1/2)” value [4] was “approximately 42 h” and the weight-normalized apparent clearance [4] was “approximately 0.17 mL/min/kg”. For the same molecule, the “time to steady-state concentrations” value ([4]; consecutive QD dosing) was 14 days, the “median time to maximum plasma concentration (Tmax)” value ([4]; oral administration, patients with cancer) was “approximately 2 h” and the accumulation at steady-state ([4]; relative to a single dose, QD dosing) was “approximately 4 fold”. The “dose recovered in feces” value [5] was 30%, the “dose recovered in urine” value [5] was “approximately 60%” and the “dose recovered unchanged in feces” value [5] was 5%. For the same molecule, the “dose recovered unchanged in urine” value [5] was 0.5%, the “change in fruquintinib exposure” value ([6]; co-administration with itraconazole, a strong CYP3A inhibitor) was “did not result in clinically meaningful change” and the “reduction of fruquintinib exposure” value ([6]; concurrent use of rifampin, a strong metabolic enzyme inducer) was “approximately 65%”. For the same molecule, the “protein binding in human plasma” value (plasma protein) was “approximately 95%”, the “inter-individual variability in apparent oral clearance” value [7] was 26% and the “impact of mild to moderate renal impairment and mild hepatic impairment on PK” value ([7]; population PK analysis) was “no clinically meaningful impact”.

Reference: paper PMC12484386 (Journal of Clinical Pharmacology, 2025)
